Each structure is given as a SMILES string. Calls of active or inactive are those of the source. The calls are words filed in the database; no cut-off is given here.

One may read the IC50 as the concentration that inhibits the measured activity by half. Broadly, the inhibition is the change of the read-out against control, counted positive when it falls.

For assay [1], the target named is T1, C-X-C chemokine receptor type 4 (Homo sapiens, UniProt P61073). Kind of assay: Displacement of [125I]-CXCL12 from human CXCR4 receptor expressed in HEK293T cell membranes after 2 hrs by scintillation counting analysis. The method in brief: (§1)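 Membranes (5 µg/well) from HEK293T transiently transfected with hCXCR4, incubated 2 h at 25 °C with 50 pM ¹²⁵I-CXCL12 in HEPES pH 7.4 buffer with CaCl₂, MgCl₂, NaCl, 1% BSA. Filtration through PEI-soaked GF/C, then scintillation counting. Non-specific binding defined by 10⁻⁵ M IT1t; three-parameter fit for pIC₅₀. Single-point displacement at 100 μM vs IT1t (100%). N = 3, triplicate.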
T1 sequence (P61073 whole entry): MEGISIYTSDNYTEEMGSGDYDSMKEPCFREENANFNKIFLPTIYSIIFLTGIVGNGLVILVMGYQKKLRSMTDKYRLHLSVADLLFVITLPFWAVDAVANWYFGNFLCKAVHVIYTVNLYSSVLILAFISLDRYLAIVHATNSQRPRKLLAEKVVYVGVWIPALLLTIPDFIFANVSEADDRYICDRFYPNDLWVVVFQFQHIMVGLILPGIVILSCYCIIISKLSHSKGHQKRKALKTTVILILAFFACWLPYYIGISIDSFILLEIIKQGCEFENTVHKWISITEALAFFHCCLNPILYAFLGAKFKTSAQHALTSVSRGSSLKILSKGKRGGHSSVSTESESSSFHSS
Background: In a radioligand displacement assay an active substance lowers the binding of a labelled ligand.

In assay [2] the target is T1, C-X-C chemokine receptor type 4. Kind of assay: Displacement of [125I]-CXCL12 from human CXCR4 receptor expressed in HEK293T cell membranes at 100 uM after 2 hrs by scintillation counting analysis relative to IT1t. An outline of the steps: as §1
Assay [3] shares this target. Kind of assay: Antagonist activity at human DEF3-RLuc fused CXCR4 receptor expressed in HEK293T cells co-expressing DEF3-Beta-arrestin-2-mVenus assessed as inhibition of CXCL12-induced beta-arrestin2 recruitment preincubated for 60 mins followed by CXCL12 addition measured after 20 mins by BRET assay. The format is cell-based. (Arrestin recruitment assays detect the binding of arrestin to an activated receptor.)

The target is the same in assay [4]. Kind of assay: Antagonist activity at human DEF3-fused CXCR4 receptor expressed in HEK293T cells co-expressing DAN1-HA-Galphaq/i5 assessed as inhibition of CXCL12-induced IP3 accumulation after 90 mins in presence of [3H]-myo-inositol by scintillation counting analysis. Type of assay: functional, cell-based. The method in brief: (§2)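 HEK293T co-transfected (PEI) with CXCR4 and HA-Gαq/i5, moved next day to poly-L-lysine wells and labelled overnight with 1 µCi/mL [³H]-myo-inositol in inositol-free DMEM. Antagonist dilutions with 10 nM CXCL12, 10 mM LiCl, 0.05% BSA in HEPES saline pH 7.4, 1.5 h at 37 °C. InsP isolated on […] columns, then scintillation counted. Single-point at 100 μM vs IT1t; N ≥ 3, triplicate.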

For assay [5] the target is unchanged. Kind of assay: Competitive antagonist activity at human CXCR4 receptor expressed in HEK293T cells co-expressing galphai1 assessed as inhibition of CXCL12-induced receptor activation up to 100 uM preincubated for 30 mins followed by CXCL12 addition and measured after 20 mins by FRET assay. Type of assay: cell-based. An outline of the steps: (§3)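 HEK293T transfected (Effectene) with CXCR4 and a Gαi1 FRET sensor, seeded on poly-D-lysine, read 24 h later at 37 °C in HEPES buffer pH 7.3. Antagonist at 0.1, 1, 10 or 100 µM (final, from DMSO) for 30 min, 5 min pre-read, then increasing CXCL12, FRET read 20 min (ex 420, em 485/540 nm). CXCL12 curves built per antagonist level; 3–5 repeats.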

Assay [6] shares this target. Kind of assay: Displacement of [125I]-CXCL12 from human CXCR4 receptor expressed in HEK293T cell membranes at 63 uM after 2 hrs by scintillation counting analysis relative to IT1t. The method in brief:
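hCXCR4 membranes from transiently transfected HEK293T, competing against ¹²⁵I-CXCL12 at 40 pM, 2 h at 25 °C, filtration and scintillation counting. Percentage displacement by ligand at 63 μM relative to IT1t at 63 μM (100%). N = 3, triplicate.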

The target is the same in assay [7]. Kind of assay: Antagonist activity at human DEF3-RLuc fused CXCR4 receptor expressed in HEK293T cells co-expressing DEF3-Beta-arrestin-2-mVenus assessed as inhibition of CXCL12-induced beta-arrestin2 recruitment at 100 uM preincubated for 60 mins followed by CXCL12 addition measured after 20 mins by BRET assay relative to IT1t. The format is cell-based. The method in brief: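 HEK293T cells transiently co-transfected (PEI) with hCXCR4-RLuc and β-arrestin-2-mVenus, assayed two days later in HBSS. Compound given 60 min before 10 nM CXCL12 with 5 µM coelenterazine-h; RLuc (480 nm) and 540 nm read after 20 min. BRET ratio expressed as fold over vehicle. Single-concentration inhibition at 100 μM, IT1t as 100%. N = 3, triplicate.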

Assay [8] has the same target. Kind of assay: Antagonist activity at human DEF3-fused CXCR4 receptor expressed in HEK293T cells co-expressing DAN1-HA-Galphaq/i5 assessed as inhibition of CXCL12-induced IP3 accumulation at 100 uM after 90 mins in presence of [3H]-myo-inositol by scintillation counting analysis relative to IT1t. The format is functional, cell-based. An outline of the steps: as §2

The target is the same in assay [9]. Kind of assay: Non-competitive antagonist activity at human CXCR4 receptor expressed in HEK293T cells co-expressing galphai1 assessed as inhibition of CXCL12-induced receptor activation up to 100 uM preincubated for 30 mins followed by CXCL12 addition and measured after 20 mins by FRET assay. Type of assay: cell-based. The method in brief: as §3
The target is the same in assay [10]. Kind of assay: Displacement of CXCL12-red from human NLuc-tagged CXCR4 receptor expressed in HEK293T cell membranes after 2 hrs by NanoBRET assay. An outline of the steps:
(§4)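 Membranes (10 µg/well) from HEK293G cells stably expressing sig-NLuc–CXCR4 (G418-selected), in HBSS pH 7.4. CXCL12-red (50 nM) and competitor added together, 2 h at 37 °C; 10 µM furimazine, emissions at 460 and >610 nm read 5 min later, BRET ratio >610/460. Normalized to buffer (0%) and IT1t (100%); N = 3, triplicate.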
A general note: In BRET a luciferase serves as donor, and the signal depends on an acceptor being close.

Assay [11] shares this target. Kind of assay: Displacement of CXCL12-red from human NLuc-tagged CXCR4 receptor expressed in HEK293T cell membranes at 100 uM after 2 hrs by NanoBRET assay relative to IT1t. The method in brief:
as §4

On to `Oc1ccc(CN2CCC(CNCc3ccccc3)CC2)cc1`, for which the IC50 in [1] is over 10000 nM; in assay [3], over 31600 nM; in assay [4] it was over 31600 nM. The inhibition in [2] worked out at 65%.

With `c1cc(CN2CCCNCCNCCCNCC2)ccc1CN1CCCNCCNCCCNCC1`, in assay [5], the inhibition entry was “Active”.

The compound `Cc1cccc(CNCC2CCN(Cc3c(Cl)cccc3Cl)CC2)c1` had a concentration for half-maximal inhibition (IC50) in assay [1] of 251 nM. Moreover, the inhibition in assay [2] turned out to be 60%.

As to `NCCC1CCN(Cc2ccccc2Cl)CC1`, in [1], the concentration for half-maximal inhibition (IC50) was over 10000 nM. Moreover, the inhibition in assay [2] stood at 56%.

Turning to `COc1ccccc1CN1CCC(CN)CC1`, the half-maximal inhibitory concentration (IC50) in assay [1] was over 10000 nM. Moreover, the inhibition in assay [2] stood at 67%.

Consider `CCc1cccc(CNCC2CCN(Cc3ccccc3OC)CC2)c1`, for which the IC50 in assay [1] is 794 nM. In [2], the inhibition came out at 81%.

In [1], `Cc1ccccc1CNCC1CCN(Cc2ccccc2Cl)CC1` showed an IC50 of 251 nM. Moreover, the inhibition in assay [2] is 72%.

For `CN(C)CCCNCc1ccc(Cl)c(Cl)c1`, in assay [1], the IC50 was over 10000 nM. In addition, in assay [6], the inhibition came out at 70%.

In the case of `Clc1ccccc1CN1CCC(CNCc2cccc(-c3ccccc3)c2)CC1`, the IC50 in [1] is 501 nM; in [3], 2510 nM; in [4] it was 1260 nM; in assay [10] it was 631 nM. Further, the inhibition is 98% in [2]; 102% in assay [7]; “Dose-dependent effect” in assay [4]; 94% in assay [8]; 98% in [11]. In [9], the inhibition result is “Active”.

Regarding `Clc1ccccc1CN1CCC(CNCC2CCCCC2)CC1`, the IC50 in assay [1] was 3160 nM. Moreover, the inhibition in [2] came to 77%.

In assay [1], `Cc1ccc(CNCC2CCN(Cc3ccccc3Cl)CC2)cc1` had a half-maximal inhibitory concentration (IC50) of 1000 nM. In addition, the inhibition in assay [2] is 62%.

As to `CCC[C@H](C)c1cc(CN(C)C)c(O)cc1CN(C)C`, the inhibition in assay [6] is over 50%.

In the case of `Clc1cccc(CNCC2CCN(Cc3ccccc3Cl)CC2)c1`, the IC50 in assay [1] is 316 nM. The inhibition in [2] was found to be 65%.

Consider `COc1ccccc1CN1CCC(CNCc2ccccc2)CC1`, for which the IC50 in assay [1] is 2510 nM. The inhibition in [2] stood at 85%.

For `NCC1CCN(Cc2ccccc2Cl)CC1`, in assay [1], the IC50 was 10000 nM. Further, the inhibition in [6] came out at 69%.

`Cc1ccccc1CN1CCC(CN)CC1` showed an IC50 in [1] of over 10000 nM. In [2], the inhibition was determined as 81%.

In assay [1], `NCC1CCN(CC2CCCCC2)CC1` gave a concentration for half-maximal inhibition (IC50) of over 10000 nM. Further, the inhibition in [2] turned out to be 59%.

For `CCCNCC1CCN(Cc2ccccc2C)CC1`, the inhibition in assay [6] is over 50%.

`Cc1cccc(CNCC2CCN(Cc3ccc(Cl)cc3)CC2)c1` showed a half-maximal inhibitory concentration (IC50) in assay [1] of 10000 nM. Besides, the inhibition in assay [2] is 86%.

For `c1ccc(CNCC2CCN(Cc3ccccc3)CC2)cc1`, the concentration for half-maximal inhibition (IC50) in [1] is 10000 nM. Further, in assay [2], the inhibition worked out at 72%.

In the case of `Oc1ccc(CNCC2CCN(Cc3ccccc3Cl)CC2)cc1`, the IC50 in [1] was 316 nM. The inhibition in [2] was determined as 98%.

With `Clc1ccccc1CN1CCC(CNCc2ccccc2)CC1`, the IC50 in [1] is 316 nM; in assay [3], 3980 nM; in [4] it was 2000 nM; in assay [10], 794 nM. The inhibition was 87% in assay [2]; 103% in [7]; “Dose-dependent effect” in [4]; 93% in assay [8]; 84% in assay [11]. Besides, in assay [5], the inhibition result was “Active”.

For the compound `Clc1ccccc1CN1CCC(CNCc2c[nH]cn2)CC1`, the half-maximal inhibitory concentration (IC50) in assay [1] was 1000 nM. In addition, the inhibition in assay [2] amounted to 96%.

The compound `Clc1ccccc1CN1CCC(CNCc2cccnc2)CC1` showed an IC50 in assay [1] of 2000 nM. In assay [2], the inhibition was 89%.

Turning to `Cc1cccc(CNCC2CCN(Cc3cccc(Cl)c3)CC2)c1`, the IC50 in assay [1] is 2510 nM. Moreover, the inhibition in assay [2] was 86%.

The compound `Clc1ccccc1CN1CCC(CNCc2cccc(Cl)c2Cl)CC1` showed an IC50 in assay [1] of 2510 nM. Moreover, the inhibition in [2] came out at 13%.

Compound `Clc1ccccc1CN1CCC(CNCc2ccc3c(c2)OCO3)CC1` showed a half-inhibitory concentration (IC50) in assay [1] of 251 nM. Also, the inhibition in assay [2] was found to be 72%.

On to `COc1ccc(CNCC2CCN(Cc3ccccc3Cl)CC2)cc1`, for which the half-maximal inhibitory concentration (IC50) in [1] was 1260 nM. Further, the inhibition in assay [2] was determined as 88%.

Regarding `COc1ccccc1CN1CCC(CNCc2cccc(C)c2)CC1`, the IC50 in [1] was 794 nM. Besides, the inhibition in [2] was determined as 84%.

Take `Cc1cccc(CNCC2CCN(Cc3ccccc3Cl)CC2)c1`: the IC50 is 158 nM in assay [1], 3160 nM in [3], 1000 nM in assay [4] and 1000 nM in assay [10]. Further, the inhibition in [2] is 63%; in assay [7] it was 97%; in [4] it was “Dose-dependent effect”; in [8], 87%; in assay [11] it was 73%. Moreover, the inhibition entry in assay [9] is “Active”.

In turn, `Clc1ccccc1CNCC1CCN(Cc2ccccc2Cl)CC1` showed an IC50 in assay [1] of 200 nM. The inhibition in [2] is 80%.

As to `Clc1ccc(CNCC2CCN(Cc3ccccc3Cl)CC2)cc1`, the IC50 in assay [1] is 631 nM. The inhibition in [2] was found to be 80%.

On to `NCC1CCN(Cc2ccc(Cl)c(Cl)c2)CC1`, for which the IC50 in assay [1] is over 10000 nM. For the same compound, the inhibition in assay [2] came out at 67%.

`Clc1ccccc1CN1CCC(CNCc2ccc3ccccc3c2)CC1` showed an IC50 in assay [1] of 501 nM. Also, in assay [2], the inhibition was 78%.

Consider `Cc1cccc(CNCC2CCN(Cc3cccc(Cl)c3Cl)CC2)c1`, for which the IC50 in assay [1] was 794 nM. In addition, the inhibition in assay [2] worked out at 74%.

Source of the values: ChEMBL document CHEMBL4382250, “Structure-based exploration and pharmacological evaluation of N-substituted piperidin-4-yl-methanamine CXCR4 chemokine receptor antagonists” (Eur J Med Chem, 2019).
